Rows were chosen to be rich in hits. Some 2.6% of all compounds tested hit in one or more screens of this group.
INS-1E GSIS act – primary screen for activators of insulin secretion dependent on glucose, INS-1E cells, GLuc reporter luminescence. AID 743287. INS-1E GLuc reporter insulin secretion, 2-3 h. activation, % at 16.6 µM. 370,000 tested, 0.61% active;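 active means lowest replicate activation of at least 40%, so every replicate reaches that level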;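 further: 0% = median of neutral control wells and 100% = median of IBMX positive control wells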
ERAP1 HTS inh – inhibitors of human ERAP1 aminopeptidase | recombinant ERAP1, Leu-AMC fluorescence, 60 min | inhibition, % at 10.7 µM | 340,000 tested, 0.15% active | AID 652197;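 active means mean replicate inhibition of at least 30%, or all replicates individually reaching that 30% level; inactive means mean below 30% and not every replicate reaching it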;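 further: 0% = neutral control wells and 100% = L-leucinethiol positive control wells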
E-selectin induc – E-selectin induction on HUVECs; P16581; HUVEC E-selectin immunofluorescence imaging; normalized: neutral wells 0, TNF-alpha wells 100; activation, % at 7.58 µM; 260,000 tested, 0.37% active; AID 686992;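 active means mean E-selectin-positive cell signal at least 10% of the positive control, reached in at least 60% of replicates, without over 20% cell loss; inconclusive means no rule given, readout overlaps actives, possibly toxicity-flagged; inactive means the rest, including those meeting only one limit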
Target sequence (P16581 whole entry, looked up): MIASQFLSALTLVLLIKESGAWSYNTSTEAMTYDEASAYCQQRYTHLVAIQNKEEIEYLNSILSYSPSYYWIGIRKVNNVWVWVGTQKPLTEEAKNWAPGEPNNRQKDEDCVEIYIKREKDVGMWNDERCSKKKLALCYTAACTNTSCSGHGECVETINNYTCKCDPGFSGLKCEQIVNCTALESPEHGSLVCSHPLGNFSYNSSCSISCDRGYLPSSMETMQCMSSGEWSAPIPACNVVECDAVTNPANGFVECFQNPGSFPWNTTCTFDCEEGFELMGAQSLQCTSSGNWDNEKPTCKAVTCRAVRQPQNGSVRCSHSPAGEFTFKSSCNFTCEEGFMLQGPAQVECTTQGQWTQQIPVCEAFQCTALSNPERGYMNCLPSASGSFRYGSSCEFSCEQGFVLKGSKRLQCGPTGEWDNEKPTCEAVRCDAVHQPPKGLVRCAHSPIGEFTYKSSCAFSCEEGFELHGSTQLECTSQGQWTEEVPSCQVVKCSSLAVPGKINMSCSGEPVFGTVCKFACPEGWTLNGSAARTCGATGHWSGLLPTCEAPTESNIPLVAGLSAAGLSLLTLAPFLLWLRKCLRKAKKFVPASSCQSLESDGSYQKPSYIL
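Test system: HUVEC | Signal: Immunofluorescence imaging | Read-out: Percent E-selectin-positive cells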
F508del corr – correctors of CFTR F508del function in bronchial epithelial cells; activity (quench increase), % at 7.58 µM; CFBE cells, YFP halide quenching; stimulated with forskolin plus potentiator P3; % fluorescence drop versus neutral controls; 350,000 tested, 0.36% active;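 active means mean added fluorescence quench of at least 8% versus neutral control, with both replicates also reaching 8%; inconclusive means only one of the mean or replicate conditions met; inactive means mean below 8% and not both replicates reaching 8%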;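 further: cells transiently co-express mutant CFTR-F508del with the halide-sensitive YFP; corrector assay measuring rescue of mutant channel to the surface after 24 h compound exposure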
DENV2 CPE rescue – inhibitors of DENV2 cytopathic effect | DENV2-infected cells, cytopathic effect rescue, plate reader | CPE inhibition, % at 9.99 µM | 350,000 tested, 1.7% active; in the data active means CPE inhibition above about 20%, passing the limit was not always enough; inconclusive means no clear call, values can overlap the other calls; tested in BHK-21 cells;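 further: 0% = median of neutral control wells and 100% = median of positive control wells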
miR-122 sensor – miR-122 inhibition in Huh7 cells. activation (reporter increase), % at 12.5 µM. 340,000 tested, 0.3% active. Huh7 miR-122 Renilla luciferase sensor, 48 h; neutral wells = 0, positive control = 100;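 active means mean replicate activation score at least 90 and every replicate individually at or above 90; inconclusive means only one of the two criteria met; inactive means neither criterion met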;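 further: higher luciferase means less miR-122 activity so hits act as miR-122 inhibitors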
An asterisk follows results filed as active; ! = a repeat was not active; [ ] = remark or other dose.

`CCCn1c(/C=C/c2cc[n+](C)cc2)nc2ccccc21` gave INS-1E GSIS act 0, ERAP1 HTS inh 41*, E-selectin induc 0, F508del corr -5, DENV2 CPE rescue -2 and miR-122 sensor -1.
O=C(CSc1nc2c(c(=O)n1-c1ccccc1)SCC2)N1CCOCC1 was read as INS-1E GSIS act -5, ERAP1 HTS inh 1, E-selectin induc -2, F508del corr -5, DENV2 CPE rescue -15 and miR-122 sensor -2.
Screening Cc1noc(C)c1S(=O)(=O)N(C)C[C@H]1OCc2ccccc2-c2c(n(C)c3ccccc23)C(=O)N([C@H](C)CO)C[C@@H]1C returned INS-1E GSIS act 18, ERAP1 HTS inh 0, E-selectin induc 0, F508del corr 0 and DENV2 CPE rescue -5.
`Cc1ccc2nc(C)c(C)nc2c1N` gave miR-122 sensor 113*.
For CNc1c2cccc(C)c2nc2c(C(=O)NCCN(C)C)cccc12 the results were INS-1E GSIS act 10, ERAP1 HTS inh 8, E-selectin induc 0, F508del corr 19* and DENV2 CPE rescue 2.
CCOc1ccc2cc(C3CC(c4ccco4)=NN3S(C)(=O)=O)c(=O)[nH]c2c1 (stereo unspecified) was read as INS-1E GSIS act 2, E-selectin induc 0, F508del corr -1, DENV2 CPE rescue 2 and miR-122 sensor 126*.
`CN(C)C(=O)c1ccc(-c2cccc(-c3nc(C(=O)NC4CCC4)cc4c3[C@H](CCO)N([S@@](=O)C(C)(C)C)C4)c2)cc1` gave INS-1E GSIS act 7, ERAP1 HTS inh 0, E-selectin induc 2, F508del corr 0 and DENV2 CPE rescue -5.
O=C(C[C@@H]1CC[C@@H]2[C@H](COC[C@H](O)CN2CC2CCOCC2)O1)N1CCOCC1 was read as INS-1E GSIS act -6, ERAP1 HTS inh 1, E-selectin induc 0, F508del corr -1, DENV2 CPE rescue 102* and miR-122 sensor -2[16.7 µM].
`C[C@H](CO)N1C[C@H](C)[C@@H](CN(C)C(=O)Nc2ccc3c(c2)OCO3)Oc2ccc(NS(C)(=O)=O)cc2CC1=O` gave INS-1E GSIS act 9, ERAP1 HTS inh -8, E-selectin induc -2, F508del corr -1, DENV2 CPE rescue 31* and miR-122 sensor 4[16.7 µM].
Cc1ccsc1/C=N/n1c(-c2ccccc2)n[nH]c1=S was read as INS-1E GSIS act -4, ERAP1 HTS inh -4, E-selectin induc 1, F508del corr -3 and DENV2 CPE rescue 3.
Screening Oc1[nH]c2ccccc2c1N=NC(=S)NCC1CCCO1 (stereo unspecified) returned INS-1E GSIS act 11, ERAP1 HTS inh 4, F508del corr 0 and DENV2 CPE rescue 12.
`CC(C)(C)c1ccc(S(=O)(=O)Nc2ccc(C(=O)N3CCCC3)cc2)cc1` gave INS-1E GSIS act -16, ERAP1 HTS inh -2, E-selectin induc -1, F508del corr -1 and DENV2 CPE rescue -8.
For Cc1ccc(S(=O)(=O)N[C@@H]2CC[C@H](CC(=O)NCc3ccccc3F)O[C@H]2CO)cc1 the results were INS-1E GSIS act -1, ERAP1 HTS inh -4, E-selectin induc 1, F508del corr -1 and DENV2 CPE rescue 1.
Screening CCCNC(=O)[C@@H]1[C@@H](CO)[C@@H]2Cn3c(ccc(-c4cccnc4)c3=O)[C@@H]2N1C(=O)c1ccccc1F returned INS-1E GSIS act 4, E-selectin induc 0 and DENV2 CPE rescue 3.
CCCNC(=O)C[C@H]1CC[C@@H]2[C@H](COC[C@@H](O)CN2C(=O)c2ccccn2)O1 was read as INS-1E GSIS act 1, ERAP1 HTS inh 3, E-selectin induc 0, F508del corr -1, DENV2 CPE rescue 89*! and miR-122 sensor -2[16.7 µM].
`Cc1ccc(-n2ncc3c2CCCC3NC(=O)c2ccoc2)cc1C` (stereo unspecified) gave INS-1E GSIS act 78, ERAP1 HTS inh 3, F508del corr 1 and DENV2 CPE rescue -3.
Screening CO[C@H]1CN(C)C(=O)c2cc(NC(=O)c3ccccc3F)ccc2OC[C@@H](C)N(C(C)=O)C[C@@H]1C returned INS-1E GSIS act 16, ERAP1 HTS inh -8, E-selectin induc 0, F508del corr 3 and DENV2 CPE rescue 70*.
`CCCNC(=O)N(C)C[C@H]1Oc2ncc(C3=CCCC3)cc2C(=O)N([C@H](C)CO)C[C@@H]1C` gave INS-1E GSIS act 13, ERAP1 HTS inh -2, E-selectin induc 134*, F508del corr 1, DENV2 CPE rescue 8 and miR-122 sensor 5[16.7 µM].
`CC(C)NC(=O)Nc1ccc2c(c1)C(=O)N([C@H](C)CO)C[C@H](C)[C@H](CN(C)Cc1ccc(C(F)(F)F)cc1)O2` gave INS-1E GSIS act 2, ERAP1 HTS inh 1, E-selectin induc -20, F508del corr -1, DENV2 CPE rescue -3 and miR-122 sensor -2[16.7 µM].
`C=CCNC(=O)[C@H]1[C@@H]2C(=O)O[C@@H](c3ccccc3)[C@@H](c3ccccc3)N2[C@@H](c2ccc(O)cc2)[C@]12C(=O)Nc1ccc(C#CCCO)cc12` gave ERAP1 HTS inh -1, F508del corr 2 and DENV2 CPE rescue -8.
Cc1nc(C)c(-c2ccc(SCC(=O)Nc3ccc(C)c(Cl)c3)nn2)s1 was read as INS-1E GSIS act 41*, ERAP1 HTS inh -2, E-selectin induc 0, F508del corr 2, DENV2 CPE rescue -2 and miR-122 sensor -5.
Screening COc1ccc2c(c1OC)C(=O)N1c3ccccc3SC21 (stereo unspecified) returned INS-1E GSIS act 115* and miR-122 sensor 6.
`COc1ccc(NC(=O)N2[C@@H]3CNC[C@H]2C3c2ccc(/C=C/c3ccccc3)cc2)cc1` (stereo partly specified) gave INS-1E GSIS act -7, ERAP1 HTS inh -3, E-selectin induc 0, F508del corr 0 and DENV2 CPE rescue 25*.
For COc1ccc(NC(=O)N(C)C[C@@H]2Oc3ncc(C#CC(C)C)cc3C(=O)N([C@@H](C)CO)C[C@@H]2C)cc1 the results were INS-1E GSIS act -16, ERAP1 HTS inh 0, E-selectin induc 0, F508del corr -3, DENV2 CPE rescue 53* and miR-122 sensor -3[16.7 µM].
COc1ccccc1-c1ccc2c(c1)C(C)(Cc1cc(Cl)ccc1C(F)(F)F)C(=O)N2 (stereo unspecified) was read as INS-1E GSIS act 6, ERAP1 HTS inh 4, E-selectin induc -3, F508del corr -3, DENV2 CPE rescue -1 and miR-122 sensor -3.
`CC(C)c1nc2oc3c(NCC4CCCO4)ncnc3c2c2c1COC(C)(C)C2` (stereo unspecified) gave miR-122 sensor 194*.
For O=C1/C(=C/c2cccc([N+](=O)[O-])c2)CCc2ccccc21 the results were INS-1E GSIS act 40 and miR-122 sensor -1.
Screening O=C(CN(Cc1ccccc1)C(=O)CNS(=O)(=O)c1ccc(F)cc1)NCc1ccco1 returned INS-1E GSIS act 1, ERAP1 HTS inh -1, E-selectin induc 0, F508del corr 1, DENV2 CPE rescue 6 and miR-122 sensor -6.
For COCC(=O)Nc1ccc(S(=O)(=O)NCCc2ccccc2)cc1 the results were miR-122 sensor 118*.

Screens deposited in PubChem by Broad Institute.
